# Measured values pooled from the literature.
# CHRM5: Muscarinic acetylcholine receptor M5 (CHRM5, Homo sapiens, UniProt P08912)
# TPR: Trypanothione reductase (TPR, Trypanosoma cruzi, UniProt P28593)
# BCHE: Cholinesterase (BCHE, Homo sapiens, UniProt P06276)
SMILES,target,assay,conditions,measurement,result
Cn1cc(-c2cccc(N3CCc4c(sc5c4CC(C)(C)C5)C3=O)c2CO)cc(Nc2ccncn2)c1=O,"Tyrosine-protein kinase Fgr (FGR, Homo sapiens, UniProt P09769)","enzyme activity, inhibitor, FRET",,Ki,> 1.11 µM
CNC(=O)[C@@]12C[C@@H]1[C@@H](n1cnc3c(NC)nc(C#Cc4ccc(Cl)s4)cc31)[C@H](O)[C@@H]2O,"Sodium-dependent noradrenaline transporter (SLC6A2, Homo sapiens, UniProt P23975)","ligand displacement, radioligand",cell membranes,Ki,> 10 µM
CC1=NCCc2c1[nH]c1cc(O)ccc21,"Tyrosine-protein phosphatase non-receptor type 12 (PTPN12, Homo sapiens, UniProt Q05209)","enzyme activity, inhibitor, fluorescence",,IC50,35 µM
CC(=O)Nc1ccc(O)cc1,"Ribosyldihydronicotinamide dehydrogenase [quinone] (NQO2, Homo sapiens, UniProt P16083)","enzyme activity, inhibitor",,Ki,> 1000 µM
CSCC[C@H](NC(=O)[C@H](CC(C)C)NC(=O)[C@H](Cc1cnc[nH]1)NC(=O)CNC(=O)[C@@H](NC(=O)[C@H](C)NC(=O)[C@H](Cc1c[nH]c2ccccc12)NC(=O)[C@H](CCC(N)=O)NC(=O)[C@H](CC(N)=O)NC(=O)CNC(=O)[C@H](CC(C)C)NC(=O)[C@H](CCCN=C(N)N)NC(=O)[C@H](CCC(N)=O)NC(=O)[C@@H]1CCC(=O)N1)C(C)C)C(N)=O,"Bombesin receptor subtype-3 (Brs3, Mus musculus, UniProt O54798)","calcium signal, agonist, fluorescence",,EC50,> 10 µM
CC(C)C(Nc1nc(Cl)nc2c1ncn2[C@H]1[C@H](O)[C@H](O)[C@]2(CO)C[C@H]12)C(C)C,CHRM5,"ligand displacement, radioligand",,Ki,> 6.3 µM
Cc1cc(C)c2[nH]c(=O)c(CN(CCO)C(=S)Nc3ccc(O)cc3)cc2c1,"Beta-glucuronidase (uidA, Escherichia coli, UniProt P05804)","enzyme activity, inhibitor",,EC50,4.5 µM
Cc1cc(O)cc(C)c1C[C@H](N)C(=O)N[C@H](C)C(=O)N[C@@H](Cc1ccccc1)C(=O)N[C@@H](CCCN)C(N)=O,"Mu-type opioid receptor (OPRM1, Cavia porcellus, UniProt P97266)","ligand displacement, radioligand",cell membranes,Ki,3.3e-05 µM
CNC1CC(c2ccc(Cl)c(Cl)c2)c2ccccc21 (stereo not drawn),TPR,"enzyme activity, inhibitor, absorbance",,IC50,7.26 µM
C=CCn1c2cc(OC(=O)CCCCN3CCN(Cc4cccc(C)c4)CC3)ccc2c2ccnc(C)c21,BCHE,"enzyme activity, inhibitor, Ellman",,IC50,0.251 µM
CC(C)(C)[C@H](Nc1nc(Cl)nc2c1ncn2[C@H]1[C@H](O)[C@H](O)[C@]2(CO)C[C@H]12)C1CC1,CHRM5,"ligand displacement, radioligand",,Ki,> 6.2 µM
C[C@H](N)Cn1ncc2ccc3c(c21)CCCO3,"Serotonin 4 (5-HT4) receptor (Sus scrofa, UniProt Q6Q253)","ligand displacement, radioligand",,IC50,30.3 µM
O=C(O)c1ccccc1-c1c2cc(Br)c(=O)cc-2oc2[c]([Hg+])c(O)c(Br)cc12,"Proteinase K (PROK, Engyodontium album, UniProt P06873)","binding, ITC",,Kd,~3000 µM
c1ccc2c(c1)CCc1ccccc1C2OCCN1CCNCC1,TPR,"enzyme activity, inhibitor, absorbance",,IC50,51.5 µM
C[C@H]1COC2=C1C(=O)C(=O)c1c2ccc2c1CCCC2(C)C,BCHE,"enzyme activity, inhibitor",,Ki,> 100 µM
